# According to article PMC10613959 (Toxicological Sciences, 2023):
# Like-named read-outs stand apart in the source and are kept apart here.
# Assays:
# [1] = Blood partitioning assay for Rbp; assay type: in vitro ADME; conditions: both, human
# In short: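 Fresh pooled mixed-gender human whole blood (lithium heparin) and reference plasma centrifuged from the same blood were each incubated with 5 µM test compound at 37°C, n = 3. Reactions were stopped at 0 and 60 min. Rbp was derived by LC-MS/MS from test compound concentration in control plasma versus whole-blood supernatant. Chlorthalidone 5 µM served as positive control.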
# Cross filtration = assay type: in vitro ADME; conditions: both, human, pooled human plasma
# In short: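 Modified cross-ultrafiltration: 10 µM test compound in pooled mixed-gender human plasma, 60 min at 37°C, n = 3, then ultrafiltered beside blank plasma. Each retentate was mixed into the partner filtrate and the regenerated samples analysed by LC-MS/MS. Warfarin 10 µM was positive control. Stability was checked at 60 min against non-incubated control. Recovery-corrected mean PPB from filtrate; Fup = 100 − PPB.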
# [2] = Metabolic stability in primary human hepatocytes in suspension; assay type: in vitro ADME; conditions: human, cryopreserved human hepatocytes in suspension (5 donor pool)
# In short: (§1)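 Cryopreserved human hepatocytes (5-donor pool, 0.8 × 10^6 cells/ml) in Williams E medium (25 mM HEPES, 2 mM L-glutamine) were incubated with test compound at 0.1, 1 and 10 µM, 37°C, n = 3. Sampled at 0, 15, 60, 90, 180 and 240 min; solvent ≤0.5% DMSO or 1% ACN. Heat-inactivated hepatocytes were the negative control. Parent loss was measured by LC-MS. CLint = −k·V (k, slope of log concentration vs time; V, incubation volume/cell number).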
# human hepatocytes = assay: as above; assay type: in vitro ADME; conditions: for depletion in suspension hepatocytes: human suspension hepatocytes, compared with Naloxone
# In short: as §1
# [3] = Skin absorption parameters; parameters: species or system human; conditions: Fitted; for Vehicle/water partition coefficient: vehicle/formulation specific
# In short: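 A skin model in GastroPlus TCAT started from in silico predicted values for the vehicle, stratum corneum, epidermis and dermis. Its diffusivities and partition coefficients were fitted to skin penetration data: receptor-fluid time course where available, plus skin wash and layer distribution. Parameters were adjusted to minimise model–data difference and then used in the human dermal model. Vehicle/water partitioning is formulation-specific.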
# [4] = Scaling of in vitro CLint to in vivo CLint and CLliver; parameters: species or system human; conditions: scaled from the mean in vitro CLint
# In short: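 Mean in vitro hepatocyte CLint was scaled to in vivo CLint (l/h) using a scaling factor: million cells per gram of liver × grams of liver weight. In vivo CLint was then converted to hepatic clearance with two variations of the well-stirred liver model.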
# [5] = PBK population simulation of plasma concentrations; parameters: species or system human
# In short: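 GastroPlus population simulations reproduced the clinical designs. Lotion or non-aerosol spray, 2 mg/cm2 over 75% body surface, once at 0 h on day 1 and 4 times daily at 2-h intervals on days 2–4 (mixed multiple-dose profile). Alternatively, a 4% formulation over 90% body surface, about 22 mg/kg bw, in 3 male and 3 female subjects. Simulated-mean/observed-mean ratios for Cmax and AUC0−t; 10th–90th percentiles generated.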
# [6] = human skin, cited from earlier work
# [7] = human plasma, topical sunscreen, ref Matta et al., 2020, cited from earlier work
# [8] = Ex vivo skin penetration study of radiolabeled OMC; assay type: in vitro ADME; conditions: human skin; for Dermal delivery (Epidermis + Dermis + Receptor fluid), 14C-OMC / Dermis, distribution of 14C-OMC / Epidermis, distribution of 14C-OMC / Receptor fluid, distribution of 14C-OMC / Skin excess, distribution of 14C-OMC / Total recovery, 14C-OMC / Total strips (1–20), distribution of 14C-OMC: mean
# In short: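 Dermatomed skin, 350–450 µm, in flow-through diffusion cells (1 cm2 area), unoccluded, surface at 32°C ± 1°C. Receptor fluid (5% w/w BSA, 0.9% NaCl) flowed at 1.5 ml/h and was collected hourly. Runs ended at 30 min, 1, 2, 4, 8 h (n = 5) or 24 h (n = 12). Up to 20 tape strips; epidermis heat-separated from dermis; compartments counted by scintillation. Dermal delivery = epidermis + dermis + receptor fluid.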
# [9] = target dose 300 µg/cm^2, ref SCCS, 2021
smiles,measurement,setting,value
"CCCCC(CC)COC(=O)C(C#N)=C(c1ccccc1)c1ccccc1 (centres unmarked) [Octocrylene, octocrylene]","blood plasma ratio at 60 min, 5 µM",[1],0.73
same,"fraction unbound at 60 min, 10 µM",Cross filtration,0.0014
same,hepatocyte CLint,[2],16.9 µL/min/1e6 cells
same,hepatocyte CLint at 0.1 µM,[2],27.8 µL/min/1e6 cells
same,hepatocyte CLint at 1 µM,[2],15.2 µL/min/1e6 cells
same,hepatocyte CLint at 10 µM,[2],7.6 µL/min/1e6 cells
same,depletion in suspension hepatocytes,human hepatocytes,medium to fast depletion
same,Dermis diffusivity,[3],6.0E−08 cm^2/s
same,Dermis/water partition coefficient,[3],7.0E−01
same,Epidermis diffusivity,[3],2.0E−08 cm^2/s
same,Epidermis/water partition coefficient,[3],6.0E+02
same,Stratum corneum diffusivity,[3],2.0E−11 cm^2/s
same,Stratum corneum/water partition coefficient,[3],2.0E+03
same,Vehicle diffusivity,[3],6.2E−09 cm^2/s
same,Vehicle/water partition coefficient,[3],4.0E+05
same,In vivo CLint scaled,[4],121.7 l/h/kg liver
same,AUC0 − t Fold Difference (Simulated Mean/Observed Mean),[5]; Day 1,1.4
same,Cmax Fold Difference (Simulated Mean/Observed Mean),[5]; Day 1,1.2
same,AUC0 − t Fold Difference (Simulated Mean/Observed Mean),[5]; Day 4,1.4
same,Cmax Fold Difference (Simulated Mean/Observed Mean),[5]; Day 4,0.6
same,"Dermal delivery (Epidermis + dermis + receptor fluid), 14C-octocrylene","[6]; 24 h, mean, ref SCCS (2021)",0.15%
same,"Dermis, distribution of 14C-octocrylene","[6]; 24 h, mean, ref SCCS (2021)",0.012%
same,"Epidermis, distribution of 14C-octocrylene","[6]; 24 h, mean, ref SCCS (2021)",0.14%
same,"Receptor fluid, distribution of 14C-octocrylene","[6]; 24 h, mean, ref SCCS (2021)",0.0001%
same,"Skin excess, distribution of 14C-octocrylene","[6]; 24 h, mean, ref SCCS (2021)",97.96%
same,"Total recovery, 14C-octocrylene","[6]; 24 h, mean, ref SCCS (2021)",98.8%
same,"Total strips (1–20), distribution of 14C-octocrylene","[6]; 24 h, mean, ref SCCS (2021)",0.69%
same,absorbed dose into receptor fluid,[6]; [9],negligible
same,dermal delivered fraction of the applied dose,[6]; [9],less than 0.4%
same,"Observed AUC0 − t, Geometric mean",[7]; Day 1,20.0 ng·h/mL
same,"Observed AUC0 − t, Range",[7]; Day 1,6.4 to 38.1 ng·h/mL
same,"Observed Cmax, Range",[7]; Day 1,0.5 to 3.6 ng/mL
same,"Observed AUC0 − t, Geometric mean",[7]; Day 4,94.7 ng·h/mL
same,"Observed AUC0 − t, Range",[7]; Day 4,41.4 to 210.0 ng·h/mL
same,"Observed Cmax, Range",[7]; Day 4,2.6 to 38.7 ng/mL
"C=CCN1CC[C@]23c4c5ccc(O)c4O[C@H]2C(=O)CC[C@@]3(O)[C@H]1C5 [Naloxone, reference compound]",hepatocyte CLint,[2],16.4 ± 1.6 µL/min/1e6 cells
same,remaining after 240 min,"human hepatocytes; positive control, human hepatocytes in suspension, 240 min",4.8 ± 1.9%
"CCCCC(CC)COC(=O)C=Cc1ccc(OC)cc1 (centres unmarked) [OMC, octyl methoxycinnamate]","blood plasma ratio at 60 min, 5 µM",[1],0.73
same,"fraction unbound at 60 min, 10 µM",Cross filtration,0.0004
same,dermal delivered fraction of the applied dose,"[8]; all the conditions (30 min to 24 h), target dose 200 µg/cm^2",less than 0.5%
same,"Dermal delivery (Epidermis + Dermis + Receptor fluid), 14C-OMC",[8]; terminated at 30 min,0.10%
same,"Dermis, distribution of 14C-OMC",[8]; terminated at 30 min,0.004%
same,"Epidermis, distribution of 14C-OMC",[8]; terminated at 30 min,0.07%
same,"Receptor fluid, distribution of 14C-OMC",[8]; terminated at 30 min,0.02%
same,"Skin excess, distribution of 14C-OMC",[8]; terminated at 30 min,91.04%
same,"Total recovery, 14C-OMC",[8]; terminated at 30 min,91.65%
same,"Total strips (1–20), distribution of 14C-OMC",[8]; terminated at 30 min,0.51%
same,"Dermal delivery (Epidermis + Dermis + Receptor fluid), 14C-OMC",[8]; terminated at 1 h,0.06%
same,"Dermis, distribution of 14C-OMC",[8]; terminated at 1 h,0.01%
same,"Epidermis, distribution of 14C-OMC",[8]; terminated at 1 h,0.04%
same,"Receptor fluid, distribution of 14C-OMC",[8]; terminated at 1 h,0.003%
same,"Skin excess, distribution of 14C-OMC",[8]; terminated at 1 h,112.02%
same,"Total recovery, 14C-OMC",[8]; terminated at 1 h,112.38%
same,"Total strips (1–20), distribution of 14C-OMC",[8]; terminated at 1 h,0.30%
same,"Dermal delivery (Epidermis + Dermis + Receptor fluid), 14C-OMC",[8]; terminated at 2 h,0.11%
same,"Dermis, distribution of 14C-OMC",[8]; terminated at 2 h,0.005%
same,"Epidermis, distribution of 14C-OMC",[8]; terminated at 2 h,0.06%
same,"Receptor fluid, distribution of 14C-OMC",[8]; terminated at 2 h,0.04%
same,"Skin excess, distribution of 14C-OMC",[8]; terminated at 2 h,89.22%
same,"Total recovery, 14C-OMC",[8]; terminated at 2 h,90.06%
same,"Total strips (1–20), distribution of 14C-OMC",[8]; terminated at 2 h,0.73%
same,"Dermal delivery (Epidermis + Dermis + Receptor fluid), 14C-OMC",[8]; terminated at 4 h,0.12%
same,"Dermis, distribution of 14C-OMC",[8]; terminated at 4 h,0.01%
same,"Epidermis, distribution of 14C-OMC",[8]; terminated at 4 h,0.05%
same,"Receptor fluid, distribution of 14C-OMC",[8]; terminated at 4 h,0.06%
same,"Skin excess, distribution of 14C-OMC",[8]; terminated at 4 h,100.26%
same,"Total recovery, 14C-OMC",[8]; terminated at 4 h,100.75%
same,"Total strips (1–20), distribution of 14C-OMC",[8]; terminated at 4 h,0.37%
same,"Dermal delivery (Epidermis + Dermis + Receptor fluid), 14C-OMC",[8]; terminated at 8 h,0.20%
same,"Dermis, distribution of 14C-OMC",[8]; terminated at 8 h,0.01%
same,"Epidermis, distribution of 14C-OMC",[8]; terminated at 8 h,0.10%
same,"Receptor fluid, distribution of 14C-OMC",[8]; terminated at 8 h,0.09%
same,"Skin excess, distribution of 14C-OMC",[8]; terminated at 8 h,113.76%
same,"Total recovery, 14C-OMC",[8]; terminated at 8 h,114.46%
same,"Total strips (1–20), distribution of 14C-OMC",[8]; terminated at 8 h,0.50%
same,"Dermal delivery (Epidermis + Dermis + Receptor fluid), 14C-OMC",[8]; terminated at 24 h,0.28%
same,"Dermis, distribution of 14C-OMC",[8]; terminated at 24 h,0.02%
same,"Epidermis, distribution of 14C-OMC",[8]; terminated at 24 h,0.21%
same,"Receptor fluid, distribution of 14C-OMC",[8]; terminated at 24 h,0.06%
same,"Skin excess, distribution of 14C-OMC",[8]; terminated at 24 h,100.26%
same,"Total recovery, 14C-OMC",[8]; terminated at 24 h,100.96%
same,"Total strips (1–20), distribution of 14C-OMC",[8]; terminated at 24 h,0.41%
same,hepatocyte CLint,[2],43.3 µL/min/1e6 cells
same,hepatocyte CLint at 10 µM,[2],43.3 µL/min/1e6 cells
same,depletion in suspension hepatocytes,human hepatocytes,medium to fast depletion
same,Dermis diffusivity,[3],1.0E−07 cm^2/s
same,Dermis/water partition coefficient,[3],7.0E−01
same,Epidermis diffusivity,[3],3.0E−08 cm^2/s
same,Epidermis/water partition coefficient,[3],2.0E+01
same,Stratum corneum diffusivity,[3],2.0E−10 cm^2/s
same,Stratum corneum/water partition coefficient,[3],4.5E+02
same,Vehicle diffusivity,[3],7.0E−12 cm^2/s
same,Vehicle/water partition coefficient,[3],1.5E+05
same,In vivo CLint scaled,[4],312.0 l/h/kg liver
same,AUC0 − t Fold Difference (Simulated Mean/Observed Mean),[5]; Day 1,1.5
same,Cmax Fold Difference (Simulated Mean/Observed Mean),[5]; Day 1,1.5
same,AUC0 − t Fold Difference (Simulated Mean/Observed Mean),[5]; Day 4,2.7
same,Cmax Fold Difference (Simulated Mean/Observed Mean),[5]; Day 4,1.3
same,"Observed AUC0 − t, Geometric mean",[7]; Day 1,21.6 ng·h/mL
same,"Observed AUC0 − t, Range",[7]; Day 1,2.7 to 57.7 ng·h/mL
same,"Observed Cmax, Range",[7]; Day 1,0.6 to 5 ng/mL
same,"Observed AUC0 − t, Geometric mean",[7]; Day 4,103.4 ng·h/mL
same,"Observed AUC0 − t, Range",[7]; Day 4,45.1 to 213.5 ng·h/mL
same,"Observed Cmax, Range",[7]; Day 4,2.6 to 30.6 ng/mL
